# An excerpt weighted towards active compounds, which were near 3.5% of everything screened.
# FXIa inh – factor XIa (human) inhibition; hit rate 0.14% among 220,000; inhibition, % at 5 µM; purified FXIa, Boc-Glu-Ala-Arg-AMC fluorogenic substrate; P03951;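 active = inhibition of at least 40%; inactive = inhibition below 40%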;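 note: fluorescence of freed AMC excited at 355 nm; 0% = enzyme without compound and 100% = no enzyme blank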
# Target sequence (P03951 19-387 limits assumed): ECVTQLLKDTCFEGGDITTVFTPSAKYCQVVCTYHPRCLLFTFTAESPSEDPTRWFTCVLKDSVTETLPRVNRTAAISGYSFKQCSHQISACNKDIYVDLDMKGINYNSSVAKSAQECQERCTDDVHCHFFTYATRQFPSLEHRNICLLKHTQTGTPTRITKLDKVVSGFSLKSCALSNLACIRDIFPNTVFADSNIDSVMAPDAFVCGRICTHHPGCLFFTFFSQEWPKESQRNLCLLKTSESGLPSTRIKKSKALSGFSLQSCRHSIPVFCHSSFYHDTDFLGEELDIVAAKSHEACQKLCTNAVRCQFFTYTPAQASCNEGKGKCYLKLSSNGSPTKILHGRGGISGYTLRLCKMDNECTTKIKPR
# Target sequence (P03951 388-625 limits assumed): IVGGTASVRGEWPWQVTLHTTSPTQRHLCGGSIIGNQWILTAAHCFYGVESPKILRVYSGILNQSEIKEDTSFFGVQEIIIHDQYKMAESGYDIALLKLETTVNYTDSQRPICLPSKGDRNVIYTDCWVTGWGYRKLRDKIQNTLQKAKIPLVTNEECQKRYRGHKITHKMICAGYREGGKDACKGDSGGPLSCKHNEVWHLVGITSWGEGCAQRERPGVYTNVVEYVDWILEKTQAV
# AHR activator – human AHR activation. hit rate 2.5% among 320,000. activation, % at 5 µM. P35869. AHR-responsive luciferase reporter cells, luminescence; in the data active = activation above about 47%;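 note: 0% = vehicle wells and 100% = reference agonist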
# STAT3 activator – STAT3 signaling activation; U3A cells, IL-6 STAT3-luciferase reporter, luminescence; 100% = signal with IL-6 EC80 alone; activation (% of control), % at 5.6 µM; hit rate 0.91% among 190,000;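 active = activation above the screen-wide mean of compound activation plus 3 SD, cut at about 130% in these data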;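 note: 0% = background luminescence of wells with medium and substrate only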
#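 Material: human U3A cells carrying STAT3-luciferase construct. Measured by: reporter luminescence signal. Timing: compound 1 h, then IL-6 6 h at 37 °C.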
# hK5 inh – inhibitors of human kallikrein 5; recombinant hK5, fluorogenic AMC substrate cleavage; inhibition, % at 5 µM; hit rate 0.59% among 210,000; AID 873;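 active = inhibition of 40% or more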;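 note: 0% = enzyme controls without compound and 100% = no-enzyme blanks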
# FXIIa inh 1536 – factor XIIa (human) inhibition; P00748; purified FXIIa, Boc-QGR-AMC fluorogenic substrate, 2 h; inhibition, % at 5 µM; hit rate 0.3% among 220,000; AID 800; in the data active = inhibition above about 40%;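 note: 0% = enzyme with no compound and 100% = blank without enzyme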
# thrombin 1536 – inhibitors of human thrombin. P00734. alpha-thrombin, Boc-VPR-AMC fluorogenic substrate cleavage. hit rate 0.26% among 220,000. inhibition, % at 5 µM. AID 1046;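 active = inhibition at or above 40%; inactive = inhibition below 40%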;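 note: 0% = enzyme with no compound and 100% = wells without enzyme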
#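 System – human alpha-thrombin protein · Reagent – Boc-VPR-AMC substrate, 15 µM final · Compound – 5 µM single dose in 0.2% DMSO · Schedule – reaction at room temperature · Technique – AMC fluorescence at 355 nm excitation and 460 nm emission · Read-out basis – % inhibition relative to enzyme controls and enzyme-free blanks · Control set – no-compound enzyme wells and no-enzyme blanks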
# The depositor's hits bear a star; x = no result shown.
SMILES,FXIa inh,AHR activator,STAT3 activator,hK5 inh,FXIIa inh 1536,thrombin 1536
COc1ccc(CCNC(=O)CC2Nc3ccccc3NC2=O)cc1OC (stereo unspecified),-8,4,99,1,0,-8
O=C(Nc1nnc(C2CC2)s1)c1cc([N+](=O)[O-])ccc1N1CCCCC1,-6,49*,106,-5,9,-4
Cc1ccsc1C(=O)NCc1ccc(F)cc1,x,1,x,x,x,x
CC1C(=O)Nc2ccc(S(=O)(=O)N3CCCCCC3)cc21 (stereo unspecified),x,0,x,x,x,x
CN(C)Cc1cnc2ccc(Cl)cn12,2,0,99,-22,5,-2
C=CCNC(=O)C(C#N)c1nc2ccccc2nc1N1CCN(Cc2ccccc2)CC1 (stereo unspecified),16,6,101,35,23,104*
O=C(c1ccc(Cl)c([N+](=O)[O-])c1)N1CCN(Cc2ccc3c(c2)OCO3)CC1,-3,-1,103,-28,8,1
COCCNC(=O)c1nn2c(C(F)(F)F)cc(-c3ccccc3)nc2c1Cl,x,0,x,x,x,x
O=C(NC(=S)N1CCN(c2ccccn2)CC1)c1ccccc1,11,-1,94,-3,14,2
COc1cccc(-c2nc(CS(=O)(=O)CC(=O)N3CCN(c4ccccn4)CC3)c(C)o2)c1,-1,57*,98,-4,8,29
CCS(=O)(=O)n1nc(-c2ccc(Cl)cc2)nc1SCc1ccccc1,-8,17,104,-9,0,-5
Cn1c(CN2CCCCC2)nc2cc([N+](=O)[O-])ccc21,-3,67*,96,-9,5,1
C=C(C)c1cccc(C(C)(C)NC(=O)Nc2ccc(C(C)=O)cc2)c1,12,1,109,72*,11,36
O=C(COC(=O)c1ccc(OC(F)F)cc1)NCCC1=CCCCC1,x,1,x,x,x,x
COc1cccc(C(=O)Nc2ccc(NC(=O)C3C4C=CC(C4)C3C(=O)O)cc2)c1 (stereo unspecified),x,73*,x,x,x,x
O=C(NNc1nc(-c2ccccc2)cs1)c1ccco1,-7,72*,103,-41,4,3
CSc1ncccc1C(=O)Nc1nc2ccc(Oc3ccccc3)cc2s1,9,-9,69,-22,9,2
Cn1c(NC(=S)Nc2ccccc2)nc2ccccc21,2,60*,83,-88,5,1
Cc1sc2nc(SCC(=O)NCc3ccco3)[nH]c(=O)c2c1C,-1,55*,111,-13,9,-4
CCNc1ccc2c(Cl)cc(=O)oc2c1,31,23,94,-48,56*,0
C/C(=N\NC(=O)c1nnn(-c2nonc2N)c1-c1cccs1)c1cccc(O)c1,x,1,x,x,x,x
COc1ccc(/C=N\Nc2ncc(F)c(N3CCOCC3)n2)cc1OC,0,59*,x,1,7,-3
COc1ccc(OC)c(C(=O)CSc2nnc(Cc3cccs3)n2CCc2ccccc2)c1,7,59*,104,-6,16,1
Cn1c(SCC(=O)N2CCc3ccccc3C2)nnc1-c1cccs1,19,1,93,43*,22,18
COc1cccc(-c2nn(C)c3sc(C(=O)N4CCN(c5ccccn5)CC4)cc23)c1,4,58*,90,14,15,-5
SMILES,FXIa inh,AHR activator,STAT3 activator,hK5 inh,FXIIa inh 1536,thrombin 1536
Cc1ccc(-c2[nH]c3cc(C(N)=O)ccc3c(=O)c2O)cc1,0,66*,x,1,4,-5
CCn1ncc(Br)c1C(=O)Nc1ccccc1OC,-6,49*,87,-2,8,-3
CC(C)(C)NC(=O)c1cc([N+](=O)[O-])ccc1N1CCCCC1,6,3,106,63*,3,73*
C#Cc1cccc(NC(=O)c2ccc3c(c2)C(=O)N(Cc2cccnc2)C3=O)c1,x,57*,x,x,x,x
Cc1[nH]c(C)c(S(=O)(=O)N2CCN(c3ccccc3)CC2)c1C(=O)N1CCCCC1,x,3,x,x,x,x
CCN1CCCC1CNC(=O)c1cc2cc(F)ccc2[nH]1 (stereo unspecified),x,67*,x,x,x,x
CC(=O)Nc1csc2ccccc12,-1,9,118,3,10,-4
N#Cc1nc(-c2ccco2)oc1NCCCn1ccnc1,-3,70*,105,-10,13,-2
N#Cc1c(N)nc2c(c1N)CC(=O)N2c1ccc(Cl)cc1,-12,89*,86,-10,7,-2
O=C(CCc1nc2ccccc2[nH]1)NCc1ccc2c(c1)OCO2,2,8,100,-5,4,-2
Cc1ccc(NC(=O)C2=CC(c3cccs3)=NS(=O)(=O)N2C)cc1,x,64*,x,x,x,x
Cn1c(NC(=O)/C=C/c2ccccc2)cc(=O)n(C)c1=O,10,78*,108,0,6,0
CC(C)CN(C(=O)COc1ccc(-c2nnco2)cc1)C1CCS(=O)(=O)C1 (stereo unspecified),x,-2,x,x,x,x
Cc1cc(C)nc(NC2=NCC(=O)N2c2cccc(Cl)c2)n1,-1,65*,95,-15,8,-6
C[C@]12CCC3c4ccc(OCC(=O)O)cc4CCC3C1CCC2=O (stereo partly specified),-3,2,x,0,5,-2
Cc1ccc(Nc2c([N+](=O)[O-])c(=O)oc3ccccc23)cc1,-2,0,97,2,3,-16
CN(C)/C=N/c1nc2nccc(-c3cccs3)n2n1,-8,75*,84,-58,-10,-25
COc1ccccc1C(=O)Nc1nnc(-c2ccc3c(c2)CCCC3)o1,2,52*,91,-10,13,-4
Cc1ccc(-c2nc3ccccc3c(=O)n2CCCn2ccnc2)cc1,-6,5,104,-1,-9,-1
CCN(CC)C(=O)CC(c1ccc(F)cc1)c1ccc(OC(C)C)cc1 (stereo unspecified),-5,x,104,-1,3,-7
O=c1[nH]c(CSc2ncccn2)nc2c1cnn2-c1ccccc1,-3,119*,100,-17,7,-5
Clc1ccc(/C=N/Nc2ncnc3ccccc23)cc1Cl,4,58*,127,4,-1,3
CCc1cc(/C(Cc2ccccn2)=N\Nc2ccccc2)c(O)cc1O,-1,77*,104,10,9,7
O=C(NC1CC1)C1=C[C@@H](c2c[nH]c3ccccc23)C[C@@H](OCc2ccc(CO)cc2)O1,0,76*,x,3,2,-7
COC(=O)c1scc(C)c1NC(=O)Cc1ccccc1,3,-3,85,70*,3,4
O=CN1Cc2[nH]c3ccccc3c2N(c2ccc(Cl)cc2)C1=O,-1,65*,113,-4,7,-2
Cn1c(SCC(=O)N2CCc3ccccc32)nnc1-c1ccc(S(=O)(=O)N2CCCC2)cc1,2,9,109,-20,6,-2
CCC(=O)Nc1nc2c(OC)ccc(OC)c2s1,1,68*,101,-19,9,-4
Cc1nccn1CCCNC(=O)C1CCC(=O)N(Cc2ccccc2F)C1 (stereo unspecified),x,3,x,x,x,x

# Screening results from PubChem BioAssay.
